For one test, the system named is Candida albicans. Kind of test: Compound ( at <100 uM) was tested for growth inhibition against Candida albicans. The test is classed as functional.
The test system of another test is Bacillus subtilis. Description: Compound ( at <100 uM) was tested for growth inhibition against Bacillus subtilis. It is filed as functional.
The test system of a further test is Staphylococcus aureus. Kind of test: Compound ( at <100 uM) was tested for growth inhibition against Staphylococcus aureus. The test is classed as functional.
A further test has as its system HCT-116. Description: Cytotoxicity against HCT 116 cell line. Conditions: Homo sapiens. It is filed as functional, cell-based.
For test [1], the system named is MCF7. Kind of test: Inhibitory concentration against MCF-7 cell line. It is filed as functional, cell-based. Conditions: Homo sapiens. The method, boiled down: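 MCF-7 cells maintained in RPMI-1640 with 5% FCS at 37 °C under 5% CO2. Test material came from dilution plates prepared from the one-pot Ugi synthesis plates. Each sample was screened at five concentrations, and an approximate IC50 was estimated from the results.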

Test [2] deals with MCF7. Description: Compound was tested for cytotoxicity against MCF-7 cell line; Active. The test is classed as functional, cell-based. Particulars: Homo sapiens.

Consider 20 compounds from ChEMBL document CHEMBL1133254, “One-pot synthesis and biological evaluation of aspergillamides and analogues” (Bioorg Med Chem Lett, 2000).

Structures are written as SMILES. ≈ marks a conversion by molar mass, not a printed value. Calls of active or inactive are those of the source. The rule behind the calls is not given here.

On to `CC(=O)N[C@H](CC(C)C)C(=O)N(C)C(Cc1ccccc1)C(=O)N/C=C\c1c[nH]c2cc(OCc3ccccc3)ncc12` (stereo partly specified), for which the Inhibition (usually the share of the control response that was lost under treatment) in the test on Candida albicans worked out at 100%.
Consider `CC(=O)N1CCC[C@@H]1C(=O)N(CCc1c[nH]c2ccccc12)CC(=O)N/C=C\c1c[nH]c2cc(OCc3ccccc3)ncc12`, for which the Inhibition in the test with Bacillus subtilis and with Staphylococcus aureus was 100% throughout.
Take `CC(=O)NC(CC(C)C)C(=O)N(C)C(Cc1ccccc1)C(=O)N/C=C\c1c[nH]c2ccccc12` (stereo unspecified): the half-maximal inhibitory concentration (IC50) – broadly, the point on the concentration scale where inhibition reaches its midpoint – in the test on HCT-116 is 16 mg/L (≈ 33.7 µM).
Consider `CC(=O)N1CCC[C@H]1C(=O)N(C1CCCCC1)C1(C(=O)N/C=C\c2c[nH]c3ccccc23)CCCCC1`, for which it took 0.4 µM to reach half-maximal inhibition with MCF7 [1] (IC50).
For `CC(=O)N[C@H](CC(C)C)C(=O)N(CCCCCO)C1(C(=O)N/C=C\c2c[nH]c3cc(OCc4ccccc4)ncc23)CCN(Cc2ccccc2)CC1`, in the test with MCF7 [2], the Cytotoxicity result is “Active”.
In turn, `CC(=O)N[C@H](CC(C)C)C(=O)N(CCc1c[nH]c2ccccc12)CC(=O)N/C=C\c1c[nH]c2ccccc12` gave a concentration for half-maximal inhibition (IC50) in the test with MCF7 [1] of 49.9 µM.
Still for that read-out and setting: next, `CC(=O)N[C@H](CC(C)C)C(=O)N(C)C(Cc1ccccc1)C(=O)N/C=C\c1c[nH]c2ccccc12` (stereo partly specified): 0.3 µM.
The compound `CC(=O)NC(C(=O)N(C)C(C(=O)N/C=C\c1c(CC=C(C)C)[nH]c2ccccc12)C(C)C)C(C)C` (stereo unspecified) displayed an IC50 with HCT-116 of 16 mg/L (≈ 33.3 µM).
Still for that read-out and setting: next, `CCC(C)CC(C(=O)N/C=C\c1c[nH]c2ccccc12)N(C)Cc1ccc(O)cc1` (stereo unspecified) [ARAGILAMIDE]: 16 mg/L (≈ 39.5 µM).
`CC(=O)NCC(=O)N(CCc1c[nH]c2ccccc12)CC(=O)N/C=C\c1c[nH]c2ccccc12` had a concentration for half-maximal inhibition (IC50) in the test with MCF7 [1] of 4.1 µM.
Regarding `CC(=O)NCC(=O)N(CCCCCO)C1(C(=O)N/C=C\c2c[nH]c3cc(OCc4ccccc4)ncc23)CCN(Cc2ccccc2)CC1`, the Cytotoxicity result with MCF7 [2] is “Active”.
In the case of `O=C(/C=C/c1c[nH]c2ccccc12)N/C=C/c1c[nH]c2ccccc12` [CHONDRIAMIDE A], the 50% inhibitory concentration (IC50) with HCT-116 stood at 16 mg/L (≈ 48.9 µM).
Compound `CC(=O)N1CCCC1C(=O)N(C)C(Cc1ccccc1)C(=O)N/C=C\c1c[nH]c2cc(OCc3ccccc3)ncc12` (stereo unspecified) yielded an IC50 in the test on MCF7 [1] of 1.9 µM. The Cytotoxicity result in the test with MCF7 [2] was “Active”.
For the compound `CC(=O)N[C@H](CC(C)C)C(=O)N(CCc1c[nH]c2ccccc12)CC(=O)N/C=C\c1c[nH]c2cc(OCc3ccccc3)ncc12`, the Inhibition in the test with Bacillus subtilis and in the test with Staphylococcus aureus was 100% each time.
For the compound `CC(=O)N[C@H](CC(C)C)C(=O)N1C(C(=O)N/C=C\c2c[nH]c3ccccc23)CSC1(C)C` (stereo partly specified), the Inhibition in the test on Bacillus subtilis and in the test on Staphylococcus aureus was 100% in each case.
For the compound `CC(=O)NCC(=O)N(CCCCCO)C1(C(=O)N/C=C\c2c[nH]c3ccccc23)CCN(Cc2ccccc2)CC1`, the Inhibition in the test with Candida albicans is 100%.
As for `CC(=O)NCC(=O)N1C(C(=O)N/C=C\c2c[nH]c3ccccc23)CSC1(C)C` (stereo unspecified), the Inhibition in the test on Candida albicans worked out at 100%.
Take `CC(=O)NCC(=O)N(CCc1c[nH]c2ccccc12)CC(=O)N/C=C\c1c[nH]c2cc(OCc3ccccc3)ncc12`: the Cytotoxicity result with MCF7 [2] was “Active”.
On the same count and under the same terms, the value for `CC(=O)NCC(=O)N1C(C(=O)N/C=C\c2c[nH]c3cc(OCc4ccccc4)ncc23)CSC1(C)C` (stereo unspecified) was “Active”.
Take `CC(=O)N[C@H](CC(C)C)C(=O)N1C(C(=O)N/C=C\c2c[nH]c3cc(OCc4ccccc4)ncc23)CSC1(C)C` (stereo partly specified): the Inhibition in the test on Bacillus subtilis and with Staphylococcus aureus was 100% in each case. Moreover, the Cytotoxicity entry in the test on MCF7 [2] was “Active”.
